{
  "source": "ChEMBL document CHEMBL5370613",
  "about": "“Phenyl dialkynylcarbinols, a Bioinspired Series of Synthetic Antitumor Acetylenic Lipids” (J Med Chem, 2023)",
  "key": {"U2OS [1]": {"tested_on": "U2OS", "experiment": "Induction of apoptosis in human U2OS cells assessed as PARP-1 cleavage at 1 uM incubated for 12 hrs in presence of z-VAD-fmk by immunoblot analysis", "type": "functional, cell-based", "procedure,_shortened": "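U2OS cells were pre-incubated 1 h with z-VAD-fmk at 50 μM, then treated 12 h with 1 μM in complete medium. Whole-cell extracts were made in SDS lysis buffer (120 mM Tris-HCl pH 6.8, 20% glycerol, 4% SDS). Caspase-dependent PARP-1 cleavage fragment was detected by immunoblot with HRP secondaries and chemiluminescence.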"}, "[2]": {"experiment": "AUC in male CD-1 mouse at 5 mg/kg, iv measured for 480 mins by LC-MS/MS analysis", "type": "ADME, organism-based", "set-up": "time 480 min, dose 5 mg/kg, route iv", "settings": "in vivo", "procedure,_shortened": "(§1)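 Female (or male, as per line) CD-1 mice, 3 per time point, given a single 5 mg/kg dose in 10% Kolliphor EL in saline (injections) or water (oral). Blood sampled 5–480 min; plasma extracted with CH₃CN and quantified by LC-MS/MS (ESI+, m/z 251.20) against a calibration curve in extracted plasma; parameters by non-compartmental analysis.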"}, "[3]": {"experiment": "Tmax in female CD-1 mouse at 5 mg/kg, ip measured for 480 mins by LC-MS/MS analysis", "type": "ADME, organism-based", "settings": "in vivo", "procedure,_shortened": "(§2)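 Female (IP, SC, PO) or male (PO) CD-1 mice received 5 mg/kg in 10% Kolliphor EL vehicle, 3 mice per time point. Plasma was sampled at 5, 15, 30, 60, 120, 360 and 480 min, acetonitrile-extracted and quantified by LC-MS/MS against a calibration in extracted plasma. Tmax was the time of the observed maximum concentration.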"}, "U2OS [4]": {"tested_on": "U2OS", "experiment": "Activation of unfolded protein response in human U2OS cells assessed as increase in HSP70 accumulation at 1 uM incubated for 12 hrs in presence of z-VAD-fmk by immunoblotting analysis", "type": "functional, cell-based", "procedure,_shortened": "(§3)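 U2OS cells in complete growth medium treated at 1 μM for the indicated times, with 50 μM z-VAD-fmk added 1 h beforehand where stated; lysed in SDS buffer (Tris-HCl pH 6.8, 4% SDS) and immunoblotted, detected with HRP secondary antibodies and chemiluminescence.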"}, "[5]": {"experiment": "Volume of distribution in elimination phase in female CD-1 mouse at 5 mg/kg, sc measured for 480 mins by LC-MS/MS analysis", "type": "ADME, organism-based", "settings": "in vivo, read-out: Vz/F", "procedure,_shortened": "(§4)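 CD-1 mice (female for all routes, male for IV and PO) were dosed at 5 mg/kg in 10% Kolliphor EL in saline (injections) or water (oral), 3 mice per time point. Blood was taken at 5–480 min, and plasma was extracted with acetonitrile. LC-MS/MS positive ESI, m/z 251.20. Parameters came from non-compartmental analysis with a plasma calibration curve.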"}, "[6]": {"experiment": "Clearance in male CD-1 mouse at 5 mg/kg, iv measured for 480 mins by LC-MS/MS analysis", "type": "ADME, organism-based", "settings": "in vivo", "procedure,_shortened": "as §1"}, "[7]": {"experiment": "Drug localization in wild type human U2OS cell membranes assessed as increase in fluorescence by measuring HSD17B11-mediated bioactivation at 1 uM incubated for 2 hrs by AlexaFluor488-azido based microscopic analysis", "set-up": "species or system Membrane", "procedure,_shortened": "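WT or CRISPR HSD17B11-KO U2OS on coverslips treated 2 h at 1 μM, fixed 15 min in 2% PFA, permeabilised with 0.2% Triton X-100, clicked in situ with azido-AlexaFluor488, DAPI counterstained; fluorescence imaged.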"}, "U2OS [8]": {"tested_on": "U2OS", "experiment": "Cytotoxicity against human U2OS cells with HSD17B11 knockout complemented with GFP assessed as cell viability at 1 uM incubated for 72 hrs by SRB assay relative to control", "type": "functional", "settings": "read-out: Activity", "procedure,_shortened": "(§5)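 U2OS HSD17B11-KO cells stably complemented with GFP, HSD17B11-GFP or HSD17B13-GFP, exposed to 1 μM compound for 72 h in complete medium; viability read by SRB assay, in three independent experiments.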"}, "U2OS [9]": {"tested_on": "U2OS", "experiment": "Activation of unfolded protein response in human U2OS cells assessed as increase in IRE1alpha autophosphorylation at S724 residue at 1 uM incubated for 2 to 6 hrs by immunoblotting analysis", "type": "functional, cell-based", "settings": "time 2-6 hrs", "procedure,_shortened": "as §3"}, "[10]": {"experiment": "Bioavailability in female CD-1 mouse at 5 mg/kg, sc measured for 480 mins by LC-MS/MS analysis", "type": "ADME, organism-based", "settings": "in vivo", "procedure,_shortened": "as §1"}, "[11]": {"experiment": "Cmax in female CD-1 mouse at 5 mg/kg, iv measured for 480 mins by LC-MS/MS analysis", "type": "ADME, organism-based", "set-up": "time 480 min, dose 5 mg/kg, route iv", "settings": "in vivo", "procedure,_shortened": "as §1"}, "[12]": {"experiment": "Volume of distribution in elimination phase in female CD-1 mouse at 5 mg/kg, po measured for 480 mins by LC-MS/MS analysis", "type": "ADME, organism-based", "settings": "in vivo, read-out: Vz/F", "procedure,_shortened": "as §4"}, "[13]": {"experiment": "Toxicity in Balb/c mouse assessed as reduction in body weight at 10 mg/kg, iv administered 3 times per week and measured on day 15", "type": "organism-based", "set-up": "scale not given: the % may be the effect or the level left", "settings": "in vivo, 360 h, time 15 day", "procedure,_shortened": "(§6)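 Female adult Balb/c mice, 6 per group, received IV injections 3 times weekly for 3 weeks at 2, 5 or 10 mg/kg. Dosing solutions were 0.4, 1 and 2 mg/mL in saline with 10% Cremophor, given at 5 mL/kg, with IP substitution when IV was impossible. Mice were weighed thrice weekly and observed daily, with necropsy at endpoint.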"}, "[14]": {"experiment": "AUC in female CD-1 mouse at 5 mg/kg, iv measured for 480 mins by LC-MS/MS analysis", "type": "ADME, organism-based", "set-up": "dose 5 mg/kg, time 480 min, route iv", "settings": "in vivo", "procedure,_shortened": "as §1"}, "[15]": {"experiment": "Tmax in male CD-1 mouse at 5 mg/kg, po measured for 480 mins by LC-MS/MS analysis", "type": "ADME, organism-based", "settings": "in vivo", "procedure,_shortened": "as §2"}, "[16]": {"experiment": "Half life in female CD-1 mouse at 5 mg/kg, iv measured for 480 mins by LC-MS/MS analysis", "type": "ADME, organism-based", "settings": "in vivo", "procedure,_shortened": "as §1"}, "U2OS [17]": {"tested_on": "U2OS", "experiment": "Cytotoxicity against human U2OS cells with HSD17B11 knockout complemented with HSD17B11-GFP assessed as cell viability at 1 uM incubated for 72 hrs by SRB assay relative to control", "type": "functional", "settings": "read-out: Activity", "procedure,_shortened": "as §5"}, "[18]": {"experiment": "AUC in female CD-1 mouse at 5 mg/kg, sc measured for 480 mins by LC-MS/MS analysis", "type": "ADME, organism-based", "set-up": "time 480 min, dose 5 mg/kg, route sc", "settings": "in vivo", "procedure,_shortened": "as §1"}, "[19]": {"experiment": "Half life in female CD-1 mouse at 5 mg/kg, sc measured for 480 mins by LC-MS/MS analysis", "type": "ADME, organism-based", "settings": "in vivo", "procedure,_shortened": "as §1"}, "U2OS [20]": {"tested_on": "U2OS", "experiment": "Cytotoxicity against human U2OS cells with HSD17B11 knockout complemented with HSD17B13-GFP assessed as cell viability at 1 uM incubated for 72 hrs by SRB assay relative to control", "type": "functional", "settings": "read-out: Activity", "procedure,_shortened": "as §5"}, "[21]": {"experiment": "Clearance in female CD-1 mouse at 5 mg/kg, ip measured for 480 mins by LC-MS/MS analysis", "type": "ADME, organism-based", "settings": "in vivo", "procedure,_shortened": "as §1"}, "[22]": {"experiment": "Toxicity in Balb/c mouse assessed as sign of toxicity administered as three escalating doses of 2 to 10 mg/kg, iv per week and measured for 10 days", "type": "organism-based", "settings": "in vivo, 240 h, dose 2-10 mg/kg, time 10 day", "procedure,_shortened": "as §6"}, "[23]": {"experiment": "Clearance in female CD-1 mouse at 5 mg/kg, po measured for 480 mins by LC-MS/MS analysis", "type": "ADME, organism-based", "settings": "in vivo", "procedure,_shortened": "as §1"}, "[24]": {"experiment": "AUC in male CD-1 mouse at 5 mg/kg, po measured for 480 mins by LC-MS/MS analysis", "type": "ADME, organism-based", "set-up": "time 480 min, dose 5 mg/kg, route po", "settings": "in vivo", "procedure,_shortened": "as §1"}, "[25]": {"experiment": "Volume of distribution in elimination phase in male CD-1 mouse at 5 mg/kg, iv measured for 480 mins by LC-MS/MS analysis", "type": "ADME, organism-based", "settings": "in vivo, read-out: Vz", "procedure,_shortened": "as §4"}, "[26]": {"experiment": "Volume of distribution at steady state in male CD-1 mouse at 5 mg/kg, iv measured for 480 mins by LC-MS/MS analysis", "type": "ADME, organism-based", "settings": "in vivo, read-out: Vdss", "procedure,_shortened": "as §4"}},
  "note": "Activity calls are given as the source filed them. No cut-off for these calls is given here.",
  "data": [
    {"smiles": "C#C[C@H](O)C#Cc1ccc(CCCCCCCC)cc1", "values": [
      {"measurement": "Activity", "setting": "U2OS [1]", "result": "inactive"},
      {"measurement": "AUC at 8 h", "setting": "[2]", "result": 772, "unit": "ng·h/mL"},
      {"measurement": "Tmax", "setting": "[3]", "result": 5, "unit": "min"},
      {"measurement": "Activity", "setting": "U2OS [4]", "result": "Active"},
      {"measurement": "Vd/F", "setting": "[5]", "result": 143, "unit": "L/kg"},
      {"measurement": "clearance", "setting": "[6]", "result": 108, "unit": "mL/min/kg"},
      {"measurement": "Drug uptake", "setting": "[7]", "result": "Not Active"},
      {"measurement": "viability at 1 µM", "setting": "U2OS [8]", "result": 90, "unit": "%"},
      {"measurement": "Activity", "setting": "U2OS [9]", "result": "Active"},
      {"measurement": "bioavailability", "setting": "[10]", "result": 16, "unit": "%"},
      {"measurement": "Cmax", "setting": "[11]", "result": 17, "unit": "µM"},
      {"measurement": "Vd/F", "setting": "[12]", "result": 69.4, "unit": "L/kg"},
      {"measurement": "Activity", "setting": "[13]", "result": -18, "unit": "%"},
      {"measurement": "AUC at 8 h", "setting": "[14]", "result": 1760, "unit": "ng·h/mL"},
      {"measurement": "Tmax", "setting": "[15]", "result": 15, "unit": "min"},
      {"measurement": "half-life", "setting": "[16]", "result": 40, "unit": "min"},
      {"measurement": "viability at 1 µM", "setting": "U2OS [17]", "result": 0, "unit": "%"},
      {"measurement": "AUC at 8 h", "setting": "[18]", "result": 123, "unit": "ng·h/mL"},
      {"measurement": "half-life", "setting": "[19]", "result": 147, "unit": "min"},
      {"measurement": "viability at 1 µM", "setting": "U2OS [20]", "result": 0, "unit": "%"},
      {"measurement": "CL/F", "setting": "[21]", "result": 414, "unit": "mL/min/kg"},
      {"measurement": "Activity", "setting": "[22]", "result": "Non-Toxic"},
      {"measurement": "CL/F", "setting": "[23]", "result": 1460, "unit": "mL/min/kg"},
      {"measurement": "AUC at 8 h", "setting": "[24]", "result": 47.4, "unit": "ng·h/mL"},
      {"measurement": "Vd", "setting": "[25]", "result": 8.4, "unit": "L/kg"},
      {"measurement": "Vd", "setting": "[26]", "result": 3.99, "unit": "L/kg"}
    ]}
  ]
}
